One experiment concerns NCI-H157. Nature of the experiment: Growth inhibition of human NCI-H157 cells at 100 uM after 48 hrs by SRB assay. To be noted: NCI-H157, 48 h, read-out: GI. The format is functional. The method in brief: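 H-157 cells seeded at 10⁴ cells per well and grown at 37 °C under 5% CO₂ to a monolayer within 24 h. Compound added, with a vincristine standard and a cells-plus-media blank, for 48 h. Cells fixed in 50% ice-cold TCA (4 °C, 1 h), washed 5× with PBS, stained with 0.4% w/v SRB in 1% acetic acid (30 min, RT), rinsed, and dye solubilized in 10 mM Tris base. A490 read minus A630 background; triplicate.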

Experiment [1] has as its target Urease (Canavalia ensiformis) (UniProt P07374). The experiment in a line: Inhibition of jack bean urease using urea as substrate assessed as reduction in ammonia production at 1 mM after 30 mins by indophenol method.
The target in the next experiment is Urease (Canavalia ensiformis, UniProt P07374). The experiment in a line: Inhibition of jack bean urease using urea as substrate assessed as reduction in ammonia production after 30 mins by indophenol method. The method in brief: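 Compounds were first screened, and those giving at least 50% inhibition went on to dose-response testing. For each, 7–9 serial dilutions were made in assay buffer, and curves were run under the same conditions as the initial screen.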

Structures are written as SMILES.

Chain of Urease (P07374 whole entry): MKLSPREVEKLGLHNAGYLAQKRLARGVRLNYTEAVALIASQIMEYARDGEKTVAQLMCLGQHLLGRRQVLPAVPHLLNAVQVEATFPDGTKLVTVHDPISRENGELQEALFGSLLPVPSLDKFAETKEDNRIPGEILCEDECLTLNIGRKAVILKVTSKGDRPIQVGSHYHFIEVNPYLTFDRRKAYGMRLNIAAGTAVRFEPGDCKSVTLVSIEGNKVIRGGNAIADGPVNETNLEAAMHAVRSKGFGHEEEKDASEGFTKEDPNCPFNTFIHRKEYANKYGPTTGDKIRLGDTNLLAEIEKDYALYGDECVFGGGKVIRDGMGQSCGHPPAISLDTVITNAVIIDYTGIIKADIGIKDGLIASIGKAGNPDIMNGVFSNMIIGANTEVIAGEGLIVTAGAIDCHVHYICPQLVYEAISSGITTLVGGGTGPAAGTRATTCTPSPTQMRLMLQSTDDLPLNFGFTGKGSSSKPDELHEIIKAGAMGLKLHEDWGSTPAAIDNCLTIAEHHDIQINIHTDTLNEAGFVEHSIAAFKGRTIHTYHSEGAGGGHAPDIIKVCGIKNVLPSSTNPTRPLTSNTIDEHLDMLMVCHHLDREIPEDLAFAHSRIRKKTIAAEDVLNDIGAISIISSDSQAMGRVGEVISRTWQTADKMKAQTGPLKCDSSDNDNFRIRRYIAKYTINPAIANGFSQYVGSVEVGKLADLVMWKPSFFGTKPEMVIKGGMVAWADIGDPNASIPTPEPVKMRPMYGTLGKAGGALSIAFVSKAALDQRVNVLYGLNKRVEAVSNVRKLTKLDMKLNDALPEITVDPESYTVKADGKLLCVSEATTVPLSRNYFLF
Chain of Urease (Canavalia ensiformis) (P07374 whole entry, looked up): as the sequence (P07374 whole entry) above

`O=C(NC(=S)Nc1ccccc1Cl)c1cccc(Cl)c1`: the inhibition of growth at 100 µM with NCI-H157 was determined as 45.4%. Also, in experiment [1], the inhibition was determined as 25.7%.

In the case of `O=C(NC(=S)Nc1cccc(Br)c1)c1cccc(Cl)c1`, the IC50 at Urease stood at 20.1 µM. Further, in the experiment with NCI-H157, the inhibition of growth at 100 µM worked out at 32.4%.

`O=C(NC(=S)Nc1ccc(F)cc1)c1cccc(Cl)c1`: the IC50 at Urease came to 2.91 µM.

Turning to `Cc1cccc(NC(=S)NC(=O)c2cccc(Cl)c2)c1C`, the concentration for half-maximal inhibition (IC50) at Urease amounted to 4.45 µM. For the same compound, the inhibition of growth at 100 µM in the experiment on NCI-H157 worked out at 41.7%.

In the case of `O=C(NC(=S)Nc1cccc(Cl)c1)c1cccc(Cl)c1`, in the experiment with NCI-H157, the inhibition of growth at 100 µM is 52.9%. The inhibition in experiment [1] was 29.1%.

With `O=C(NC(=S)Nc1cc(Cl)cc(Cl)c1)c1cccc(Cl)c1`, the IC50 on Urease was 6.53 µM. Moreover, in the experiment with NCI-H157, the inhibition of growth at 100 µM is 48.5%.

Take `CN(C(=S)NC(=O)c1cccc(Cl)c1)c1ccccc1`: the IC50 on Urease is 17.5 µM. In the experiment on NCI-H157, the inhibition of growth at 100 µM is 45.1%.

With `O=C(NC(=S)Nc1ccc(Cl)cc1Cl)c1cccc(Cl)c1`, the IC50 on Urease came to 1.34 µM. Moreover, the inhibition of growth at 100 µM in the experiment with NCI-H157 was determined as 38.9%.

Regarding `O=C(NC(=S)Nc1ncccn1)c1cccc(Cl)c1`, the half-inhibitory concentration (IC50) on Urease stood at 2.11 µM. Moreover, the inhibition of growth at 100 µM in the experiment with NCI-H157 was 57.2%.

For the compound `O=C(NC(=S)Nc1ccc(Br)cc1Br)c1cccc(Cl)c1`, the IC50 on Urease turned out to be 6.32 µM. For the same compound, the inhibition of growth at 100 µM with NCI-H157 was 38.2%.

Regarding `O=C(NC(=S)NCc1ccccc1)c1cccc(Cl)c1`, the IC50 on Urease is 16.4 µM. For the same compound, the inhibition of growth at 100 µM with NCI-H157 turned out to be 40.5%.

For `O=C(NC(=S)Nc1c(Cl)cc(Cl)cc1Cl)c1cccc(Cl)c1`, on Urease, the concentration for half-maximal inhibition (IC50) came to 3.64 µM. The inhibition of growth at 100 µM in the experiment with NCI-H157 is 60.9%.

Take `O=C(NC(=S)N(C1CCCCC1)C1CCCCC1)c1cccc(Cl)c1`: the inhibition of growth at 100 µM in the experiment with NCI-H157 was found to be 47.8%. For the same compound, the inhibition in experiment [1] worked out at 29.9%.

On to `O=C(NC(=S)Nc1nc2ccccc2s1)c1cccc(Cl)c1`, for which the inhibition of growth at 100 µM with NCI-H157 was 48.8%. The inhibition in experiment [1] amounted to 27.9%.

As to `O=C(NC(=S)Nc1ccccc1)c1cccc(Cl)c1`, the 50% inhibitory concentration (IC50) on Urease is 3.24 µM. Moreover, the inhibition of growth at 100 µM in the experiment with NCI-H157 turned out to be 45.2%.

On to `COc1cccc(NC(=S)NC(=O)c2cccc(Cl)c2)c1`, for which, in the experiment with NCI-H157, the inhibition of growth at 100 µM was found to be 42.2%. In addition, the inhibition in experiment [1] turned out to be 21.7%.

As to `CCCCc1ccc(NC(=S)NC(=O)c2cccc(Cl)c2)cc1`, in the experiment on NCI-H157, the inhibition of growth at 100 µM worked out at 47.7%. Moreover, in experiment [1], the inhibition is 36.9%.

Regarding `Cc1ccc(NC(=S)NC(=O)c2cccc(Cl)c2)cc1`, the concentration for half-maximal inhibition (IC50) on Urease is 12.4 µM. Besides, the inhibition of growth at 100 µM with NCI-H157 worked out at 39.4%.

For `O=C(NC(=S)Nc1ccccc1C(F)(F)F)c1cccc(Cl)c1`, the half-maximal inhibitory concentration (IC50) on Urease is 5.58 µM. Moreover, in the experiment on NCI-H157, the inhibition of growth at 100 µM was 36.9%.

Regarding `O=C(NC(=S)Nc1ccc([N+](=O)[O-])cc1[N+](=O)[O-])c1cccc(Cl)c1`, in the experiment on NCI-H157, the inhibition of growth at 100 µM stood at 36.1%. Further, the inhibition in experiment [1] came out at 23.1%.

`O=C(NC(=S)Nc1ccc([N+](=O)[O-])cc1)c1cccc(Cl)c1`: the inhibition of growth at 100 µM with NCI-H157 is 32.7%. In experiment [1], the inhibition is 28.1%.

Take `O=C(NC(=S)Nc1cc(Cl)ccc1Cl)c1cccc(Cl)c1`: the IC50 at Urease came to 9.72 µM. For the same compound, the inhibition of growth at 100 µM in the experiment on NCI-H157 turned out to be 46.6%.

For `O=C(NC(=S)Nc1cccc(C(F)(F)F)c1)c1cccc(Cl)c1`, the IC50 on Urease was 2.86 µM. The inhibition of growth at 100 µM with NCI-H157 is 48.9%.

Take `O=C(NC(=S)Nc1ccc(C(F)(F)F)cc1)c1cccc(Cl)c1`: the IC50 at Urease stood at 7.04 µM. The inhibition of growth at 100 µM in the experiment on NCI-H157 was determined as 44.6%.

Take `O=C(NC(=S)Nc1cccc(Cl)c1Cl)c1cccc(Cl)c1`: the IC50 at Urease is 1.92 µM. The inhibition of growth at 100 µM in the experiment on NCI-H157 worked out at 50.7%.

Turning to `COc1ccccc1NC(=S)NC(=O)c1cccc(Cl)c1`, the IC50 at Urease amounted to 3.79 µM. In addition, the inhibition of growth at 100 µM in the experiment with NCI-H157 is 42.8%.

With `Cc1cc(C)c(NC(=S)NC(=O)c2cccc(Cl)c2)c(C)c1`, the IC50 on Urease was 1.23 µM. Also, in the experiment with NCI-H157, the inhibition of growth at 100 µM is 43.7%.

As to `O=C(NC(=S)NCc1ccccc1Cl)c1cccc(Cl)c1`, in the experiment on NCI-H157, the inhibition of growth at 100 µM came out at 27.6%. Also, in experiment [1], the inhibition came out at 27.4%.

In the case of `O=C(NC(=S)Nc1cccc2ccccc12)c1cccc(Cl)c1`, in the experiment on NCI-H157, the inhibition of growth at 100 µM was 42.2%. In addition, the inhibition in experiment [1] was 37.1%.

Turning to `O=C(NC(=S)NC1CCCCC1)c1cccc(Cl)c1`, the half-maximal inhibitory concentration (IC50) at Urease was 14.3 µM. Moreover, the inhibition of growth at 100 µM in the experiment on NCI-H157 was determined as 48.5%.

Take `CCc1cccc(CC)c1NC(=S)NC(=O)c1cccc(Cl)c1`: the IC50 at Urease is 12.6 µM. For the same compound, in the experiment with NCI-H157, the inhibition of growth at 100 µM was found to be 41.2%.

For the compound `O=C(NC(=S)Nc1c(Cl)cccc1Cl)c1cccc(Cl)c1`, the 50% inhibitory concentration (IC50) on Urease was 5.38 µM. Further, the inhibition of growth at 100 µM with NCI-H157 worked out at 42.2%.

For the compound `O=C(NC(=S)Nc1ccccc1[N+](=O)[O-])c1cccc(Cl)c1`, on Urease, the IC50 amounted to 8.59 µM. Further, the inhibition of growth at 100 µM with NCI-H157 was 36.4%.

Regarding `CC[C@]1(O)C[C@H]2CN(CCc3c([nH]c4ccccc34)[C@@](C(=O)OC)(c3cc4c(cc3OC)N(C=O)[C@H]3[C@@](O)(C(=O)OC)[C@H](OC(C)=O)[C@]5(CC)C=CCN6CC[C@]43[C@@H]65)C2)C1` [VINCRISTINE], in the experiment on NCI-H157, the inhibition of growth at 100 µM is 74.6%.

Regarding `O=C(NC(=S)Nc1ccc(Cl)c(Cl)c1)c1cccc(Cl)c1`, the inhibition of growth at 100 µM in the experiment on NCI-H157 stood at 39.4%. Moreover, the inhibition in experiment [1] amounted to 36.7%.

As to `O=C(NC(=S)Nc1c(Cl)c(Cl)cc(Cl)c1Cl)c1cccc(Cl)c1`, the inhibition of growth at 100 µM with NCI-H157 was 45.5%. Also, the inhibition in experiment [1] worked out at 32.7%.

As to `O=C(NC(=S)Nc1ccc(Cl)cc1)c1cccc(Cl)c1`, the IC50 at Urease was 11.7 µM. For the same compound, the inhibition of growth at 100 µM with NCI-H157 stood at 52.6%.

With `O=C(NC(=S)Nc1cc(Cl)c(Cl)cc1Cl)c1cccc(Cl)c1`, at Urease, the IC50 amounted to 7.41 µM. Also, the inhibition of growth at 100 µM in the experiment on NCI-H157 worked out at 43.3%.

The record behind these values is ChEMBL document CHEMBL3826920, “Solution-phase microwave assisted parallel synthesis, biological evaluation and in silico docking studies of N,N'-disubstituted thioureas derived from 3-chlorobenzoic acid” (Bioorg Med Chem, 2016).
